Measurements from ChEMBL document CHEMBL1629614, “Inhibition of methionyl-tRNA synthetase by REP8839 and effects of resistance mutations on enzyme activity” (Antimicrob Agents Chemother, 2009).
pIC50, pKi: −log10 of the molar value. In brackets after ≈: the same amount, converted by molar mass.

Assays:
[1] = Inhibition of Escherichia coli MetRS
In short: (§1)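 tRNA aminoacylation with scintillation proximity detection. Purified MetRS in 40 mM Tris-HCl pH 8.0, 10 mM Mg acetate, 2.5 mM ATP, 80 mM KCl, 2.5 mM DTT, BSA, [3H]methionine (7 μM Met), 1 μg/ml crude E. coli tRNA. Human enzymes had 0.2–0.6 mM spermine, and substrate, Mg and enzyme levels were optimized per ortholog. Inhibitor was a DMSO serial dilution, 1 μM to 0.05 nM (final), 8% DMSO final, 30 min at room temperature. Reactions were EDTA-stopped, and charged tRNA was captured on polylysine YSi beads at pH 2.0. IC50 came from a four-parameter logistic fit versus DMSO control.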

Methionine--tRNA ligase [2] = target: Methionine--tRNA ligase (Staphylococcus aureus subsp. aureus MW2, UniProt Q8NY00, L213W); experiment: Inhibition of Staphylococcus aureus MetRS L213W mutant
In short: (§2)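 Purified recombinant S. aureus MetRS (mutant, expressed in E. coli) was tested by ATP:PPi exchange with [32P]PPi, using 125 mM methionine and 100 μM ATP so that the IC50 sits above enzyme concentration. Inhibitor was in DMSO (8% final), over 1 μM to 0.05 nM. A sigmoidal fit gave the IC50, and Ki = IC50/[(1+[Met]/KmMet)(1+KmATP/[ATP])], with KmMet taken at that ATP level.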

A549 = experiment: Cytotoxicity against human A549 cells by MTT assay; type: cell-based
Staphylococcus aureus [3] = experiment: Antimicrobial activity against Staphylococcus aureus expressing MetRS G54S mutant; type: functional
Staphylococcus aureus [4] = experiment: Antimicrobial activity against Staphylococcus aureus expressing MetRS L213W mutant; type: functional
[5] = Inhibition of human cytoplasmic MetRS; in short: as §1
Streptococcus pneumoniae [6] = experiment: Antimicrobial activity against Streptococcus pneumoniae expressing MetRS2 gene; type: functional
Haemophilus influenzae = experiment: Antimicrobial activity against Haemophilus influenzae expressing MetRS gene; type: functional
Staphylococcus aureus [7] = experiment: Antimicrobial activity against Staphylococcus aureus expressing MetRS V108M mutant; type: functional
Methionine--tRNA ligase [8] = target: Methionine--tRNA ligase (Staphylococcus aureus subsp. aureus MW2, UniProt Q8NY00, G54S); experiment: Inhibition of Staphylococcus aureus MetRS G54S mutant
Staphylococcus aureus [9] = experiment: Antimicrobial activity against Staphylococcus aureus expressing MetRS I57N I238F mutant; type: functional
Methionine--tRNA ligase [10] = target: Methionine--tRNA ligase (Staphylococcus aureus subsp. aureus MW2, UniProt Q8NY00, I57N); experiment: Inhibition of Staphylococcus aureus MetRS I57N mutant; in short: as §2
Escherichia coli = experiment: Antimicrobial activity against Escherichia coli expressing MetRS gene; type: functional
Methionine--tRNA ligase [11] = target: Methionine--tRNA ligase (Staphylococcus aureus subsp. aureus MW2, UniProt Q8NY00, A247E); experiment: Inhibition of Staphylococcus aureus MetRS A247E mutant; in short: as §2
Methionine--tRNA ligase [12] = target: Methionine--tRNA ligase (Staphylococcus aureus subsp. aureus MW2, UniProt Q8NY00, A64P/G54A); experiment: Inhibition of Staphylococcus aureus MetRS G54A A64P mutant
Methionine--tRNA ligase [13] = target: Methionine--tRNA ligase (Staphylococcus aureus subsp. aureus MW2, UniProt Q8NY00, I238F/I57N); experiment: Inhibition of Staphylococcus aureus MetRS I57N I238F mutant
Streptococcus pneumoniae [14] = experiment: Antimicrobial activity against Streptococcus pneumoniae expressing MetRS1 gene; type: functional
Staphylococcus aureus [15] = experiment: Antimicrobial activity against Staphylococcus aureus expressing MetRS I57N mutant; type: functional
Methionine--tRNA ligase [16] = target: Methionine--tRNA ligase (Staphylococcus aureus subsp. aureus MW2, UniProt Q8NY00, G223C); experiment: Inhibition of Staphylococcus aureus MetRS G223C mutant; in short: as §2
[17] = Inhibition of Staphylococcus aureus MetRS; in short: as §1
Methionine--tRNA ligase [18] = target: Methionine--tRNA ligase (Staphylococcus aureus subsp. aureus MW2, UniProt Q8NY00, V108M); experiment: Inhibition of Staphylococcus aureus MetRS V108M mutant; in short: as §2
[19] = Inhibition of human mitochondrial MetRS; in short: as §1
Staphylococcus aureus [20] = experiment: Antimicrobial activity against Staphylococcus aureus expressing MetRS G223C mutant; type: functional
Staphylococcus aureus [21] = experiment: Antimicrobial activity against Staphylococcus aureus expressing MetRS I57N G54S mutant; type: functional
Staphylococcus aureus [22] = experiment: Antimicrobial activity against Staphylococcus aureus expressing MetRS I57N A247E mutant; type: functional
Methionine--tRNA ligase [23] = target: Methionine--tRNA ligase (Staphylococcus aureus subsp. aureus MW2, UniProt Q8NY00, A247E/I57N); experiment: Inhibition of Staphylococcus aureus MetRS I57N A247E mutant
Staphylococcus aureus [24] = experiment: Antimicrobial activity against Staphylococcus aureus expressing MetRS A247E mutant; type: functional
Staphylococcus aureus [25] = experiment: Antimicrobial activity against Staphylococcus aureus expressing MetRS G54A A64P mutant; type: functional
[26] = Inhibition of Streptococcus pneumoniae MetRS1; in short: as §1
[27] = Cytotoxicity against rat H42E cells by MTT assay; type: cell-based
Methionine--tRNA ligase [28] = target: Methionine--tRNA ligase (Staphylococcus aureus subsp. aureus MW2, UniProt Q8NY00, I57N/V242F); experiment: Inhibition of Staphylococcus aureus MetRS I57N V242F mutant
[29] = Inhibition of Streptococcus pneumoniae MetRS2; in short: as §1
Methionine--tRNA ligase [30] = target: T1, Methionine--tRNA ligase (Haemophilus influenzae (strain ATCC 51907 / DSM 11121 / KW20 / Rd), UniProt P43828); experiment: Inhibition of Haemophilus influenzae MetRS; in short: as §1
T1 sequence (P43828 whole entry): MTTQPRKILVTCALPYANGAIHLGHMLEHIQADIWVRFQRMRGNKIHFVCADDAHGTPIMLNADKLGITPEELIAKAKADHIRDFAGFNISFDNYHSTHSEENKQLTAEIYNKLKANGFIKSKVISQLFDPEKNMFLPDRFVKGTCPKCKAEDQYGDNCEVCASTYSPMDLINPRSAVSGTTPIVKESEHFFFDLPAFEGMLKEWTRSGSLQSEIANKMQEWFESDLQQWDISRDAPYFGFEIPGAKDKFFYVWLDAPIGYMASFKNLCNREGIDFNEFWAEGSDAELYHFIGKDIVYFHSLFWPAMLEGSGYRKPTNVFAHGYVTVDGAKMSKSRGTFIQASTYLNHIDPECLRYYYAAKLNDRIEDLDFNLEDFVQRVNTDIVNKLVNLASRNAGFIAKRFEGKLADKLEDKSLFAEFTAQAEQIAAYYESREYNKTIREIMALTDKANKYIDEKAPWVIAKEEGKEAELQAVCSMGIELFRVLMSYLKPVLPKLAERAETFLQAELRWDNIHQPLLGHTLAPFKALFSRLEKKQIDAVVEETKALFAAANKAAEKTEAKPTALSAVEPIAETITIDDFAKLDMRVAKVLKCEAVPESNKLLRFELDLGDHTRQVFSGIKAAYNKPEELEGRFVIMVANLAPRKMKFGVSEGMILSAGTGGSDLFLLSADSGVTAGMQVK

Methionine--tRNA ligase [31] = target: Methionine--tRNA ligase (Staphylococcus aureus subsp. aureus MW2, UniProt Q8NY00, G54S/I57N); experiment: Inhibition of Staphylococcus aureus MetRS I57N G54S mutant
Staphylococcus aureus [32] = experiment: Antimicrobial activity against Staphylococcus aureus expressing MetRS gene; type: functional
Staphylococcus aureus [33] = experiment: Antimicrobial activity against Staphylococcus aureus expressing MetRS I57N V242F mutant; type: functional

Molecule `C=C(F)c1sc(CNCCCNc2cc(=O)c3ccccc3[nH]2)c(C)c1Br` [BEDEROCIN] has a pKi [1] of 8.00, a pKi (Methionine--tRNA ligase [2]) of 10.40 and a pIC50 (A549) of less than 4.70. It also gave an MIC (Staphylococcus aureus [3]) of 16 µg/mL (≈ 35.5 µM), an MIC (Staphylococcus aureus [4]) of 2 µg/mL (≈ 4.44 µM) and a pKi [5] of less than 4.70. It also gave an MIC (Streptococcus pneumoniae [6]) of 32 µg/mL (≈ 71.1 µM), an MIC (Haemophilus influenzae) greater than 64 µg/mL and an MIC (Staphylococcus aureus [7]) of 8 µg/mL (≈ 17.8 µM). It also gave a pKi (Methionine--tRNA ligase [8]) of 7.07, an MIC (Staphylococcus aureus [9]) of 32 µg/mL (≈ 71.1 µM) and a pKi (Methionine--tRNA ligase [10]) of 10.10. The MIC (Escherichia coli) was 16 µg/mL (≈ 35.5 µM), the pKi (Methionine--tRNA ligase [11]) was 10.22 and the pKi (Methionine--tRNA ligase [12]) was 5.72. It also gave a pKi (Methionine--tRNA ligase [13]) of 6.46, an MIC (Streptococcus pneumoniae [14]) of 0.12 µg/mL (≈ 0.266 µM) and an MIC (Staphylococcus aureus [15]) of 8 µg/mL (≈ 17.8 µM). For the same molecule, the pKi (Methionine--tRNA ligase [16]) was 9.29, the pKi [17] was 11.00 and the pKi (Methionine--tRNA ligase [18]) was 9.96. The pKi [19] was 7.64, the MIC (Staphylococcus aureus [20]) was 8 µg/mL (≈ 17.8 µM) and the MIC (Staphylococcus aureus [21]) was 32 µg/mL (≈ 71.1 µM). The MIC (Staphylococcus aureus [22]) was 32 µg/mL (≈ 71.1 µM), the pKi (Methionine--tRNA ligase [23]) was 7.22 and the MIC (Staphylococcus aureus [24]) was 4 µg/mL (≈ 8.88 µM). It also gave an MIC (Staphylococcus aureus [25]) of 32 µg/mL (≈ 71.1 µM), a pKi [26] of 10.26 and a pIC50 [27] of less than 4.70. The pKi (Methionine--tRNA ligase [28]) was 7.82, the pKi [29] was less than 5.30 and the pKi (Methionine--tRNA ligase [30]) was 6.65. It also gave a pKi (Methionine--tRNA ligase [31]) of 6.05, an MIC (Staphylococcus aureus [32]) of 0.12 µg/mL (≈ 0.266 µM) and an MIC (Staphylococcus aureus [33]) of 32 µg/mL (≈ 71.1 µM).
